# Experimental data: ChEMBL document CHEMBL1132623, “Structure-based design, synthesis, and biological evaluation of irreversible human rhinovirus 3C protease inhibitors. 4. Incorporation of P1 lactam moieties as L-glutamine replacements” (J Med Chem, 1999)
# Experiments:
# [1] = biological target: T1, Human rhinovirus A protease (Human rhinovirus sp.) (UniProt Q4U254); test: Irreversible inhibition of human rhinovirus 3C protease
# T1 sequence (whole entry): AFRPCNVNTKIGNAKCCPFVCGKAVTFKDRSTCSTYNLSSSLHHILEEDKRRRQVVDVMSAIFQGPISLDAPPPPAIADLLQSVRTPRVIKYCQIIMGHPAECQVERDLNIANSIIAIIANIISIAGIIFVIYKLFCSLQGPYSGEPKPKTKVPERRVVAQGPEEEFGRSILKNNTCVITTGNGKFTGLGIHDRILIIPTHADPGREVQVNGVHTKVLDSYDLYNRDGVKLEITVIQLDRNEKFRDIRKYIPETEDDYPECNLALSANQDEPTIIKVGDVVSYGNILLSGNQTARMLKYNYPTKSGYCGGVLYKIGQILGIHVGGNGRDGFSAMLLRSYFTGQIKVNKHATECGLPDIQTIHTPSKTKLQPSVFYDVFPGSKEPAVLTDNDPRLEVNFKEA
# [2] = The 50% cytotoxic concentration was calculated as the concentration of the drug that decreased the percentage of formazan produced in drug-treated,uninfected cells to 50% of that produced in drug free uninfected cells on serotype 14.; assay type: functional
# [3] = biological target: T1, Human rhinovirus A protease (Human rhinovirus sp.); test: The EC90 was calculated as the concentration of drug that increased the percentage of formazan production in drug treated, virus infected cells to 50% of that produced by drug free uninfected cells on human rhinovirus 1A.; assay type: functional
# [4] = biological target: T1, Human rhinovirus A protease (Human rhinovirus sp.); test: The EC90 was calculated as the concentration of drug that increased the percentage of formazan production in drug treated, virus infected cells to 50% of that produced by drug free uninfected cells on human rhinovirus 2.; assay type: functional
# chymotrypsin = test: half life towards biological agent (chymotrypsin); assay type: ADME
# Outline: (§1)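 Compound at 25 µM in 100 mM potassium phosphate pH 7.4 was preincubated 5 min at 37 °C. Reaction was started with chymotrypsin (5 units/mL) or porcine intestinal peptidase (0.1 units/mL). Aliquots taken at 0 and 60 min were quenched in CH3CN and centrifuged. Parent was quantified by reverse-phase C8 HPLC with UV at 220 nm. 1-Naphthyl butyrate hydrolysis was the peptidase esterase control.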
# [5] = half life towards biological agent (dithiothreitol 5 mM); assay type: ADME; conditions: dithiothreitol solution
# [6] = half life towards biological agent (dog plasma); assay type: ADME, organism-based, Canis lupus familiaris
# Outline: (§2)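 Human plasma (CPDA) or heparinized animal plasma, with rat plasma diluted 1:1 in 100 mM phosphate pH 7.4, and buffer controls, n = 3. Compound was added to 25 µM final at 37 °C and sampled periodically over 1 h. Samples were quenched in CH3CN, centrifuged, dried, reconstituted and analysed by reverse-phase HPLC. 1-Naphthyl butyrate was the esterase control.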
# [7] = half life towards biological agent (human plasma); assay type: ADME, organism-based; outline: as §2
# peptidase = test: half life towards biological agent (peptidase); assay type: ADME; outline: as §1
# [8] = biological target: T2, Calpain-1 catalytic subunit (Homo sapiens) (UniProt P07384); test: % activity against calpain 1 remaining after 10-15 min at 10 uM; conditions: Sus scrofa
# T2 sequence (whole entry): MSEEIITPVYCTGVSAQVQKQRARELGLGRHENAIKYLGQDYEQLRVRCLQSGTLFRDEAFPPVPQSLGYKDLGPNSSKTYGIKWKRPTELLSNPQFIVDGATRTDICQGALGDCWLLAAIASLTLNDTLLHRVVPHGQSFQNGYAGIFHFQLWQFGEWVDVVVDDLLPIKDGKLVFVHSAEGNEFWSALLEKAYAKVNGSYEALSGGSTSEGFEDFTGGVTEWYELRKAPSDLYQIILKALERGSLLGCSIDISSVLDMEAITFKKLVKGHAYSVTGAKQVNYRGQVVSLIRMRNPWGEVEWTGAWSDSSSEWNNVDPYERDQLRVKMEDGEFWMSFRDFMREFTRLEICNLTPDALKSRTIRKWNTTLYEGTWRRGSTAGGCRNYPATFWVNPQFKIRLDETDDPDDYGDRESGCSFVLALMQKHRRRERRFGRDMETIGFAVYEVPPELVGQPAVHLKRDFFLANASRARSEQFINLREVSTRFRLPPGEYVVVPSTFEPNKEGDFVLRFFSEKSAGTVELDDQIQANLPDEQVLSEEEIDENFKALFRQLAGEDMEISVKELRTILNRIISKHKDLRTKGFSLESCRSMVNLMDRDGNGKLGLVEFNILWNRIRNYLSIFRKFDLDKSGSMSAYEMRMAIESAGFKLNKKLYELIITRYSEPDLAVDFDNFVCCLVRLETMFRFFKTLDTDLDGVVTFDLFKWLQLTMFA
# Outline: (§3)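 Purified proteases: human liver cathepsin B, porcine erythrocyte calpain I, human neutrophil elastase, bovine chymotrypsin, human thrombin and bovine trypsin. Each enzyme was incubated with inhibitor for 10-15 min, at 10 µM or at 2 µM where specified. Residual enzyme activity is reported as % remaining.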
# [9] = biological target: Cathepsin B (Homo sapiens) (UniProt P07858); test: Inhibition of cathepsin B by the compound was measured as % activity of thrombin remaining after 10-15 min at 10 uM; outline: as §3
# [10] = biological target: Chymotrypsinogen A (Bos taurus) (UniProt P00766); test: Inhibition of Chymotrypsinogen by the compound was measured as % activity of thrombin remaining after 10-15 min at 10 uM; outline: as §3
# [11] = biological target: T3, Neutrophil elastase (Homo sapiens) (UniProt P08246); test: % activity against elastase remaining after 10-15 min at 10 uM; outline: as §3
# T3 sequence (whole entry): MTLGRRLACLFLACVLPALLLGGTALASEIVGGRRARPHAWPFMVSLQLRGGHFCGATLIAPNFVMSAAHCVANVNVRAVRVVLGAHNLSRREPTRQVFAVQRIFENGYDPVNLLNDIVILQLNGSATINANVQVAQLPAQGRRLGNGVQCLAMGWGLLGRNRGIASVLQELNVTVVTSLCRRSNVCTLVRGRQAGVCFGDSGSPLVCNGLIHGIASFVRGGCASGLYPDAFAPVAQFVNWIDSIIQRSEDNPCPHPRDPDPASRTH
# [12] = biological target: T1, Human rhinovirus A protease (Human rhinovirus sp.); test: The EC90 was calculated as the concentration of drug that increased the percentage of formazan production in drug treated, virus infected cells to 50% of that produced by drug free uninfected cells on human rhinovirus-10.; assay type: functional
# [13] = biological target: T1, Human rhinovirus A protease (Human rhinovirus sp.); test: The EC90 was calculated as the concentration of drug that increased the percentage of formazan production in drug treated, virus infected cells to 50% of that produced by drug free uninfected cells on human rhinovirus-14.; assay type: functional
# [14] = biological target: Prothrombin (Homo sapiens) (UniProt P00734); test: Inhibition of thrombin by the compound was measured as % activity of thrombin remaining after 10-15 min at 10 uM; outline: as §3
# [15] = biological target: T4, Serine protease 1 (Bos taurus) (UniProt P00760); test: Inhibition of trypsin by the compound was measured as % activity of thrombin remaining after 10-15 min at 10 uM; outline: as §3
# T4 sequence (whole entry): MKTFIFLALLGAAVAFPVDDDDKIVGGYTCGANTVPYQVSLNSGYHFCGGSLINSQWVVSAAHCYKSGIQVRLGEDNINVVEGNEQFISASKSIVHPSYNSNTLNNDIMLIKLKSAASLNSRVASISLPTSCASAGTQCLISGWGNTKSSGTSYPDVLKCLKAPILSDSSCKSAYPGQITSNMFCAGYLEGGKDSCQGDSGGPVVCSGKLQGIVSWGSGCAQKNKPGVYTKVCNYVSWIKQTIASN
# [16] = half life towards biological agent (rat plasma); assay type: ADME, cell-free; outline: as §2
# [17] = biological target: T1, Human rhinovirus A protease (Human rhinovirus sp.); test: The kobs/[I] value for the irreversible inhibitors was obtained by reaction initiated by addition of 50 nM 3CP,containing 1 uM substrate and varying inhibitor concentrations on serotype 2.
# [18] = biological target: T2, Calpain-1 catalytic subunit (Homo sapiens); test: % activity against calpain 1 remaining after 10-15 min at 2 uM; conditions: Sus scrofa; outline: as §3
# [19] = biological target: Cathepsin B (Homo sapiens) (UniProt P07858); test: Inhibition of cathepsin B by the compound was measured as % activity of thrombin remaining after 10-15 min at 2 uM; outline: as §3
# [20] = biological target: Chymotrypsinogen A (Bos taurus) (UniProt P00766); test: Inhibition of Chymotrypsinogen by the compound was measured as % activity of thrombin remaining after 10-15 min at 2 uM; outline: as §3
# [21] = biological target: T3, Neutrophil elastase (Homo sapiens); test: % activity against elastase remaining after 10-15 min at 2 uM; outline: as §3
# [22] = biological target: Prothrombin (Homo sapiens) (UniProt P00734); test: Inhibition of thrombin by the compound was measured as % activity of thrombin remaining after 10-15 min at 2 uM; outline: as §3
# [23] = biological target: T4, Serine protease 1 (Bos taurus); test: Inhibition of trypsin by the compound was measured as % activity of thrombin remaining after 10-15 min at 2 uM; outline: as §3
# [24] = Increased percentage of formazan production in drug treated virus infected cells to equal 50% control drug free uninfected cells on serotype 14
smiles,measurement,setting,value
CCOC(=O)/C=C/[C@H](C[C@H]1CCNC1=O)NC(=O)[C@H](Cc1ccccc1)NC(=O)[C@H](CC(C)C)NC(=O)OCc1ccccc1,K obs / 1,[1],18000 M⁻¹ s⁻¹
same,CC50,[2],> 100 µM
CCOC(=O)/C=C/[C@H](CCC(N)=O)NC(=O)[C@@H](CC(=O)[C@@H](NC(=O)c1cc(C)on1)C(C)C)Cc1ccc(F)cc1,EC90,[3],0.63 µM
same,EC90,[4],0.28 µM
CCOC(=O)/C=C/[C@H](C[C@@H]1CCCNC1=O)NC(=O)[C@@H](CC(=O)[C@@H](NC(=O)c1cc(C)on1)C(C)C)Cc1ccc(F)cc1,K obs / 1,[1],500000 M⁻¹ s⁻¹
same,CC50,[2],> 100 µM
CCOC(=O)/C=C/[C@H](C[C@@H]1CCCNC1=O)NC(=O)[C@H](Cc1ccccc1)NC(=O)[C@H](CC(C)C)NC(=O)OCc1ccccc1,K obs / 1,[1],239000 M⁻¹ s⁻¹
same,CC50,[2],> 100 µM
CCOC(=O)/C=C/[C@H](C[C@@H]1CCNC1=O)NC(=O)[C@@H](CC(=O)[C@@H](NC(=O)c1cc(C)on1)C(C)C)Cc1ccc(F)cc1,half-life,chymotrypsin,> 1 h
same,half-life,[5],> 0.5 h
same,half-life,[6],> 1 h
same,half-life,[7],> 1 h
same,half-life,peptidase,> 1 h
same,Activity,[8],100%
same,Activity,[9],98%
same,Activity,[10],100%
same,Activity,[11],99%
same,EC90,[3],0.041 µM
same,K obs / 1,[1],1.09e+06 M⁻¹ s⁻¹
same,EC90,[4],0.03 µM
same,EC90,[12],0.1 µM
same,EC90,[13],0.02 µM
same,Activity,[14],100%
same,Activity,[15],100%
same,CC50,[2],> 100 µM
same,half-life,[16],< 2 min
CCOC(=O)/C=C/[C@H](C[C@@H]1CCCNC1=O)NC(=O)[C@H](Cc1ccc(F)cc1)NC(=O)[C@@H](NC(=O)c1cc(C)on1)C(C)C,K obs / 1,[1],900000 M⁻¹ s⁻¹
same,CC50,[2],> 100 µM
CCOC(=O)/C=C/[C@H](CN1CCNC1=O)NC(=O)[C@H](Cc1ccccc1)NC(=O)[C@H](CC(C)C)NC(=O)OCc1ccccc1,K obs / 1,[1],10900 M⁻¹ s⁻¹
same,CC50,[2],> 100 µM
CCOC(=O)/C=C/[C@H](CCC(=O)N(C)C)NC(=O)[C@H](Cc1ccccc1)NC(=O)[C@H](CC(C)C)NC(=O)OCc1ccccc1,CC50,[2],> 100 µM
CCOC(=O)/C=C/[C@H](C[C@@H]1CCNC1=O)NC(=O)[C@H](Cc1ccccc1)NC(=O)[C@@H](NC(=O)OCc1ccccc1)C(C)C,K obs / 1,[1],500000 M⁻¹ s⁻¹
same,CC50,[2],> 100 µM
CCOC(=O)/C=C/[C@H](C[C@@H]1CCNC1=O)NC(=O)[C@H](Cc1ccccc1)NC(=O)[C@H](CC(C)C)NC(=O)OCc1ccccc1,K obs / 1,[1],257000 M⁻¹ s⁻¹
same,K obs / 1,[17],31000 M⁻¹ s⁻¹
same,CC50,[2],> 100 µM
CCOC(=O)/C=C/[C@H](CCC(N)=O)NC(=O)[C@H](Cc1ccccc1)NC(=O)[C@H](CC(C)C)NC(=O)OCc1ccccc1,Activity,[18],100%
same,Activity,[19],39%
same,Activity,[20],96%
same,Activity,[21],92%
same,Activity,[22],101%
same,Activity,[23],98%
same,CC50,[2],> 320 µM
same,EC50,[24],0.54 µM
CCOC(=O)/C=C/[C@H](C[C@@H]1CCNC1=O)NC(=O)[C@H](Cc1ccc(F)cc1)NC(=O)[C@@H](NC(=O)c1cc(C)on1)C(C)(C)C,Activity,[8],100%
same,Activity,[9],81%
same,Activity,[10],97%
same,Activity,[11],96%
same,K obs / 1,[1],980000 M⁻¹ s⁻¹
same,Activity,[14],101%
same,Activity,[15],95%
same,CC50,[2],> 100 µM
CCOC(=O)/C=C/[C@H](CCC(=O)NC)NC(=O)[C@H](Cc1ccccc1)NC(=O)[C@H](CC(C)C)NC(=O)OCc1ccccc1,CC50,[2],> 100 µM
CCOC(=O)/C=C/[C@H](C[C@@H]1CCNC1=O)NC(=O)[C@H](Cc1ccc(F)cc1)NC(=O)[C@@H](NC(=O)c1cc(C)on1)C(C)C,Activity,[8],100%
same,Activity,[9],96%
same,Activity,[10],101%
same,Activity,[11],100%
same,EC90,[3],0.14 µM
same,K obs / 1,[1],1.5e+06 M⁻¹ s⁻¹
same,EC90,[4],0.05 µM
same,EC90,[12],0.14 µM
same,EC90,[13],0.04 µM
same,Activity,[14],103%
same,Activity,[15],100%
same,CC50,[2],> 100 µM
